Series [1] can be described thus: Solubility of the compound in phosphate buffered saline. The format is physicochemical. In a few lines:
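Solubility measured in PBS buffer, reported in µg/mL.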

Series [2] relates to Rattus norvegicus. Briefly: AUC (0 to 24 hrs) in rat at 70 mg/kg, sc. The format is ADME, organism-based, Plasma. Details: time < 24 hr, dose 70 mg/kg, route subcutaneous. Particulars: in vivo.
Series [3] is described as follows: Cmax in rat at 70 mg/kg, sc. The format is ADME, organism-based. Details: dose 70 mg/kg, route subcutaneous. Particulars: in vivo.
Series [4] can be described thus: Tmax in rat at 70 mg/kg, sc. The format is ADME, organism-based. On the set-up: dose 70 mg/kg, route subcutaneous. As to conditions: in vivo.
Series [5] concerns Rattus norvegicus. Description: AUC (0 to 24 hrs) in rat at 100 mg/kg, sc. The format is ADME, organism-based, Plasma. On the set-up: time < 24 hr, dose 100 mg/kg, route subcutaneous. As to conditions: in vivo.
A short description of series [6]: Tmax in rat at 100 mg/kg, sc. The format is ADME, organism-based. On the set-up: dose 100 mg/kg, route subcutaneous. As to conditions: in vivo.
A short description of series [7]: Cmax in rat at 100 mg/kg, sc. Format: ADME, organism-based. Details: dose 100 mg/kg, route subcutaneous. Particulars: in vivo.

Structures are written as SMILES. Values after ≈ are worked out from the molar mass of the structure shown.

The solubility is the dissolved amount per volume that the medium holds. Low readings indicate little dissolved substance, high ones much dissolved substance. For `CCCn1c(CN2C(=O)COc3c2cc(Cl)cc3[N+](=O)[O-])nnc1-c1ccc(Cl)cn1`, in series [1], the concentration in solution (solubility) was 1 µg/mL (≈ 2.16 µM).
As for `CCCn1c(CN2C(=O)COc3c2cc(Cl)cc3[N+](=O)[O-])nnc1-c1ncccc1C`, the concentration in solution in series [1] (solubility) was 80 µg/mL (≈ 181 µM).
`O=C1COc2c(Cl)cc(Cl)cc2N1Cc1nnc(CCc2ccc(Cl)cc2)n1CCC(F)(F)F` displayed a solubility in series [1] of 1.6 µg/mL (≈ 3 µM).
By AUC is commonly meant the area under the concentration-time curve, a measure of exposure. A low value points to less exposure. As usually defined, the Cmax is the maximum level reached in the sampled fluid or tissue. Broadly, the Tmax is the time at which the peak concentration occurs. On to `CCCn1c(CN2C(=O)COc3c(C)cc(C)cc32)nnc1C1Cc2ccccc2C1`, for which the concentration in solution in series [1] (solubility) came to 35 µg/mL (≈ 84 µM). In addition, the AUC with Rattus norvegicus [2] is 61.6 µM·h. Also, the Cmax in series [3] amounted to 3500 nM. Besides, in series [4], the Tmax stood at 24 h.
Turning to `CCCn1c(CN2C(=O)COc3c(C)cc(C)cc32)nnc1-c1ccc(Cl)cn1`, in series [1], the solubility is 1.1 µg/mL (≈ 2.67 µM).
On the same count and under the same terms, with `CCCn1c(CN2C(=O)COc3c2cc(C)cc3[N+](=O)[O-])nnc1-c1ccc(Cl)cn1` the figure was 2 µg/mL (≈ 4.52 µM); with `CCCn1c(CN2C(=O)COc3c(C)cc(C)cc32)nnc1[C@@H]1CCc2ccccc2C1`, 23 µg/mL (≈ 53.4 µM); with `O=C1COc2c(cc(Cl)cc2[N+](=O)[O-])N1Cc1nnc(-c2ccc(Cl)cn2)n1CCC(F)(F)F`, 2.2 µg/mL (≈ 4.25 µM).
On the same count and under the same terms, with `CCCn1c(CN2C(=O)COc3c(C)cc(C)cc32)nnc1[C@@H]1C[C@H]1c1ccccc1` the figure was 19 µg/mL (≈ 45.6 µM).
`CCCn1c(CN2C(=O)COc3c(C)cc(C)cc32)nnc1-c1ccccn1`: in series [1], the concentration in solution (solubility) came to 64 µg/mL (≈ 170 µM). In addition, the AUC with Rattus norvegicus [5] was 16.2 µM·h. The Tmax in series [6] was determined as 8 h. In series [7], the Cmax was 1050 nM.
